Drawing on ChEMBL document CHEMBL1140626, “Quantitative structure-activity relationship of peptides binding to the class II major histocompatibility complex molecule Aq associated with autoimmune arthritis” (J Med Chem, 2007), this text covers inhibition for 19 substances.

What all share (assay type): cell-based
Assay [1] is described as follows: Displacement of biotinylated CLIP peptide from H-2Aq expressed in M12Q 14-7 cells at 28 uM. Summed up:
(§1)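 Competition binding on M12Q 14-7 cells transfected with H-2Aq. Test peptide (seven levels, 750 to 1 µM) co-incubated 2.5 h at 37 °C with biotinylated CLIP at 5 µM. After washing, cells were stained with streptavidin-PE and read by flow cytometry. % inhibition was taken from gated mean fluorescence against the no-inhibitor control, after subtracting the no-CLIP background. Duplicates, repeated once; duplicate averages were used.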

Assay [2] can be described thus: Displacement of biotinylated CLIP peptide from H-2Aq expressed in M12Q 14-7 cells at 83 uM. The procedure, abridged: as §1
A short description of assay [3]: Displacement of biotinylated CLIP peptide from H-2Aq expressed in M12Q 14-7 cells at 250 uM. The procedure, abridged:
as §1

As usually defined, the inhibition is the change of the read-out against control, counted positive when it falls. A higher inhibition goes with a strong effect. Regarding Ac-IMMFKTDVK-NH2, the inhibition in assay [1] came to 10%; in assay [2], 24%; in assay [3], 16%.

For the substance Ac-IMMFKMSDK-NH2, the inhibition in assay [1] is 4%; in assay [2], 17%; in assay [3] it was 30%.

For Ac-IMTFKAVYK-NH2, the inhibition is 47% in assay [1], 59% in assay [2] and 72% in assay [3].

Take Ac-ITTFKSSSK-NH2: the inhibition in assay [1] came to 6%; in assay [2] it was 6%; in assay [3] it was 20%.

On to Ac-IAVFKMVRK-NH2, for which the inhibition in assay [1] came to 42%; in assay [2], 59%; in assay [3] it was 70%.

Regarding Ac-IMSFKTRDK-NH2, the inhibition amounted to 15% in assay [1], 27% in assay [2] and 54% in assay [3].

Turning to Ac-IVSFKAYRK-NH2, the inhibition in assay [1] is 49%; in assay [2], 61%; in assay [3] it was 51%.

Consider Ac-IATFKTYYK-NH2, for which the inhibition worked out at 38% in assay [1], 58% in assay [2] and 70% in assay [3].

As to Ac-ISAFKTNRK-NH2, the inhibition was 42% in assay [1], 61% in assay [2] and 84% in assay [3].

On to Ac-IAMFKSVNK-NH2, for which the inhibition in assay [1] was determined as 19%; in assay [2], 32%; in assay [3], 50%.

On to Ac-IMMFKVRRK-NH2, for which the inhibition in assay [1] worked out at 36%; in assay [2], 52%; in assay [3] it was 74%.

For the substance Ac-IAMFKMRSK-NH2, the values for the inhibition in assay [1], in assay [2] and in assay [3] were 40%, 63% and 78%, respectively.

Take Ac-IMTFKMYVK-NH2: the inhibition in assay [1] came out at 13%; in assay [2], 40%; in assay [3], 48%.

With Ac-IVAFKTVVK-NH2, the inhibition amounted to 22% in assay [1], 27% in assay [2] and 41% in assay [3].

For Ac-ITMFKVVYK-NH2, the inhibition came out at 35% in assay [1], 50% in assay [2] and 59% in assay [3].

In the case of Ac-IAAFKADSK-NH2, the inhibition was determined as 31% in assay [1], 36% in assay [2] and 53% in assay [3].

Regarding Ac-ITMFKMDRK-NH2, the inhibition in assay [1] came to 26%; in assay [2], 46%; in assay [3] it was 62%.

For the substance Ac-ISTFKARVK-NH2, the inhibition in assay [1] was 39%; in assay [2], 58%; in assay [3], 74%.

Ac-ITSFKMRYK-NH2: the results for the inhibition in assay [1], in assay [2] and in assay [3] were 50%, 69% and 80%, respectively.
